ChEMBL document CHEMBL5131507, “Identification of histone deacetylase 10 (HDAC10) inhibitors that modulate autophagy in transformed cells” (Eur J Med Chem, 2022)
Calls of active or inactive are those of the source. The calls are words filed in the database; no cut-off is given here.

Tests used:
Histone deacetylase 1 [1] = target: T1, Histone deacetylase 1 (Homo sapiens, UniProt Q13547); assay: Inhibition of recombinant human HDAC1 using ZMAL (Z-(Ac)Lys-AMC as substrate incubated for 20 mins at 10 uM and measured by homogenous fluorescence assay relative to control
T1 sequence (Q13547 whole entry): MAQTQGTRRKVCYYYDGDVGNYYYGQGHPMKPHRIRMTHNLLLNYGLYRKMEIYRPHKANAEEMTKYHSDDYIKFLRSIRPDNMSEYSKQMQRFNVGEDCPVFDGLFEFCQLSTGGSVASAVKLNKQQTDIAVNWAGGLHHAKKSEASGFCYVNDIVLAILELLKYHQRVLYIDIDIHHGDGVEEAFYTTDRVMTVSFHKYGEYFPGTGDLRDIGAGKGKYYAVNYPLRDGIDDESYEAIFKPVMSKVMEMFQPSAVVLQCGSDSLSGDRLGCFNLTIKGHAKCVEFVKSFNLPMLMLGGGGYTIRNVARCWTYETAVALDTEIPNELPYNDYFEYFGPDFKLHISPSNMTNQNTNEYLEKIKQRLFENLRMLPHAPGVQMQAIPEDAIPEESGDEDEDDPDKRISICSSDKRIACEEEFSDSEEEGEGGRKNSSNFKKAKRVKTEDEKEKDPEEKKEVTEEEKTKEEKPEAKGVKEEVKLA

[2] = target: T2, Protein deacetylase HDAC6 (Homo sapiens) (UniProt Q9UBN7); assay: Inhibition of recombinant human HDAC6 using ZMAL (Z-(Ac)Lys-AMC as substrate incubated for 20 mins at 1 uM and measured by homogenous fluorescence assay relative to control
T2 sequence (whole entry): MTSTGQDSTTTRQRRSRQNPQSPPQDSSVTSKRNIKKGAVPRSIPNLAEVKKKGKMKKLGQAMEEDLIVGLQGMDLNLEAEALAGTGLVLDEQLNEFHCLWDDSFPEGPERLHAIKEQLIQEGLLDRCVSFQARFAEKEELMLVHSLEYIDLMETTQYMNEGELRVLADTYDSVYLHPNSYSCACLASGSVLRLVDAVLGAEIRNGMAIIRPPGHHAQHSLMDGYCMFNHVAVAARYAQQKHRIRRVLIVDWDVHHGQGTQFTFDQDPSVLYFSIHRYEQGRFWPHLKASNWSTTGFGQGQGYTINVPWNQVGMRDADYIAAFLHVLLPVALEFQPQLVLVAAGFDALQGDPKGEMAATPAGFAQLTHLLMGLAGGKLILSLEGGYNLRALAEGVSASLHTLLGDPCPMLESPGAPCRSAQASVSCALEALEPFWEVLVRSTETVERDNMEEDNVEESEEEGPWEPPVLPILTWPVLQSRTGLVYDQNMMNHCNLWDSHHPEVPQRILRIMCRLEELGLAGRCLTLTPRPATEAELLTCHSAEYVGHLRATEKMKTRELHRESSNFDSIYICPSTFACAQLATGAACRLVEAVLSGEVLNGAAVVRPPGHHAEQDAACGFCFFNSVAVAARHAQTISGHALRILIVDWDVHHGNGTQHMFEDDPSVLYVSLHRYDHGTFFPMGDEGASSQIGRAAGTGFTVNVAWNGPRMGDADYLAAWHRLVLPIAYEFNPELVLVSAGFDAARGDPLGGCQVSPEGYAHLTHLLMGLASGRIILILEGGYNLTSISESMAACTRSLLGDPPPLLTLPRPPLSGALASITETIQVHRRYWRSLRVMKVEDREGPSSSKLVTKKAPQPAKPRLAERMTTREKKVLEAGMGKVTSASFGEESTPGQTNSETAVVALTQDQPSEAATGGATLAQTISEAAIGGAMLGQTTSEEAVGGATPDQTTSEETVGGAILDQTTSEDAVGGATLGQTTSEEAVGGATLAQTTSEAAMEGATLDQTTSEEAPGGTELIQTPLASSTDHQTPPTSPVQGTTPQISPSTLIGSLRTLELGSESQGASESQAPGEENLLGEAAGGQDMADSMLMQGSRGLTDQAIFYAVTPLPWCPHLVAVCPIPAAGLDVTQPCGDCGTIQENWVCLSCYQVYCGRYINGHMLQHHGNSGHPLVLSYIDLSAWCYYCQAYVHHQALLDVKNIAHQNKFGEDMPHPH

Histone deacetylase 1 [3] = target: T1, Histone deacetylase 1; assay: Inhibition of recombinant human HDAC1 using ZMAL (Z-(Ac)Lys-AMC as substrate incubated for 20 mins at 1 uM and measured by homogenous fluorescence assay relative to control
[4] = target: T2, Protein deacetylase HDAC6 (Homo sapiens); assay: Inhibition of recombinant human HDAC6 using ZMAL (Z-(Ac)Lys-AMC as substrate incubated for 20 mins at 10 uM and measured by homogenous fluorescence assay relative to control
HEK293 = assay: Cytotoxicity against human HEK293 cells assessed as cell viability at 50 uM measured after 24 hrs by Alamar Blue assay; type: toxicity, cell-based; conditions: hek293, 24 h
[5] = target: T3, Polyamine deacetylase HDAC10 (Danio rerio, UniProt F1QCV2); assay: Inhibition of zebra fish HDAC10 using Ac-spermidine-AMC as substrate incubated for 25 mins and measured by fluorescence assay
T3 sequence (F1QCV2 whole entry): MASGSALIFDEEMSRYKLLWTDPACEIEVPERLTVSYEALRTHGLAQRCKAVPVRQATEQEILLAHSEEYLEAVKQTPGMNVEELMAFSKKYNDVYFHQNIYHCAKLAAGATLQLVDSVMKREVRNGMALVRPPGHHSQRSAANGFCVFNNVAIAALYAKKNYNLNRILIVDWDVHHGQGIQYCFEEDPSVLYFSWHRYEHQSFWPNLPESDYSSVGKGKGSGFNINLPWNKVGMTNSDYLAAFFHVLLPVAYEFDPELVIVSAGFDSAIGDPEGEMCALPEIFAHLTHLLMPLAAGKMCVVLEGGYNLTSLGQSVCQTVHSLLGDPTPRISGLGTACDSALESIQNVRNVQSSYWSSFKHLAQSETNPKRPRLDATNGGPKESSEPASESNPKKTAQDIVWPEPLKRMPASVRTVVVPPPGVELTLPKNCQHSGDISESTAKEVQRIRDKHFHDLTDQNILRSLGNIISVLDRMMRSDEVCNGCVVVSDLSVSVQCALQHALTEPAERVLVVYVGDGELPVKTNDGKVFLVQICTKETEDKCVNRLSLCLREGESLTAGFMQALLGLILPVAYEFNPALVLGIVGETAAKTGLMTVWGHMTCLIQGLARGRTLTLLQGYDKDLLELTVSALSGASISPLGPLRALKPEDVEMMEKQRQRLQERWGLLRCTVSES
Method in brief: (§1)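 Ac-spermidine-AMC at 10.5 μM final in pH 7.9 phosphate buffer (NaCl, EDTA, glycerol, Mesna, Tween 20); inhibitors in DMSO. 25 min at 25 °C, stopped with NDA in borate pH 9.5. Read at Ex 330/Em 390 nm; IC50 by nonlinear regression.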

[6] = target: T4, Protein deacetylase HDAC6 (Homo sapiens, UniProt Q9UBN7); assay: Inhibition of recombinant human HDAC6 using ZMAL (Z-(Ac)Lys-AMC as substrate incubated for 20 mins and measured by homogenous fluorescence assay
T4 sequence (Q9UBN7 whole entry): T2 sequence (whole entry)

Histone deacetylase 8 = target: T5, Histone deacetylase 8 (Homo sapiens, UniProt Q9BY41); assay: Inhibition of recombinant human HDAC8 using H2N-Arg- His-Lys(Ac)-Lys(Ac)-AMC as substrate incubated for 90 mins and measured after 20 mins by fluorescence assay
T5 sequence (Q9BY41 whole entry): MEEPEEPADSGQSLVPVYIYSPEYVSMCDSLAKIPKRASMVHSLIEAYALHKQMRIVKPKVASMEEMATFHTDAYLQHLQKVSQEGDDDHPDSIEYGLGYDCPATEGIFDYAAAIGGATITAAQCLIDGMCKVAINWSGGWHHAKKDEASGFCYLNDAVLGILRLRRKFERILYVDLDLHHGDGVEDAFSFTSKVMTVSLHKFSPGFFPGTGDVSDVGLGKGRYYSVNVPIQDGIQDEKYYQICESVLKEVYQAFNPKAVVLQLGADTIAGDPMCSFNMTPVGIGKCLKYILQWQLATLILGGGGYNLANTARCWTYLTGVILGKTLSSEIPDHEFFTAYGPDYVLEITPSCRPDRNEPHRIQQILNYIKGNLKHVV
Method in brief: (§2)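 Recombinant hHDAC8 run per a commercial fluorometric HDAC8 kit protocol. Substrate H2N-Arg-His-Lys(Ac)-Lys(Ac)-AMC at 50 μM with enzyme and rising inhibitor concentrations, 90 min at 37 °C. Stop solution with inhibitor plus trypsin added, developed 20 min at 37 °C. Read at Ex 355/Em 460 nm.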

MV4-11 [7] = assay: Induction of autophagy in human MV4-11 cells assessed as slight increase in HDAC10 at 2 to 15 uM measured by immunoblotting method; type: functional, cell-based; conditions: dose 2-15 µM
[8] = target: T2, Protein deacetylase HDAC6 (Homo sapiens); assay: Inhibition of HDAC6 in human MV4-11 cells assessed as fold-induction of tubulin acetylation at 15 uM measured by immunoblotting method; type: cell-based
Method in brief: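 MV4–11 cells treated 24 h with 2–15 μM test compounds or 0.5 μM marbostat-100 as HDAC6 reference, with solvent control. Whole-cell lysates immunoblotted for acetylated tubulin-α, β-actin as loading control. Blots quantified and expressed as fold change over untreated cells; n = 2.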

Histone deacetylase 1 [9] = target: T1, Histone deacetylase 1; assay: Inhibition of recombinant human HDAC1 using ZMAL (Z-(Ac)Lys-AMC as substrate incubated for 20 mins and measured by homogenous fluorescence assay
[10] = target: T6, Polyamine deacetylase HDAC10 (Danio rerio) (UniProt F1QCV2); assay: Inhibition of zebra fish HDAC10 using Ac-spermidine-AMC as substrate incubated for 25 mins at 1 uM and measured by fluorescence assay relative to control; method in brief: as §1
T6 sequence (whole entry): T3 sequence (F1QCV2 whole entry)

[11] = target: T7, Histone deacetylase 8 (Homo sapiens) (UniProt Q9BY41); assay: Inhibition of recombinant human HDAC8 using H2N-Arg- His-Lys(Ac)-Lys(Ac)-AMC as substrate incubated for 90 mins at 1 uM and measured after 20 mins by fluorescence assay relative to control; method in brief: as §2
T7 sequence (whole entry): T5 sequence (Q9BY41 whole entry)

MV4-11 [12] = assay: Induction of autophagy in human MV4-11 cells assessed as increase in autophagic vesicles at 2 to 15 uM measured by cyto-ID green staining based flow cytometry assay; type: functional, cell-based; conditions: dose 2-15 µM
Method in brief: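 MV4-11 cells exposed 2–15 μM for 24 h at 37 °C, 5% CO2, with 10 μM chloroquine added to all samples; solvent-treated control. Harvested, PBS-washed, stained with Cyto-ID Green (1:1000 in phenol-red-free RPMI with 5% FCS, 30 min, 37 °C), washed twice, read by flow cytometry. n = 3; two-way ANOVA.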

SK-N-BE(2)-C = assay: Induction of autophagy in human SK-N-BE(2)-C cells assessed as increase in lysosomal compartment measured by pH-dependent LysoTracker DND-99 fluorescence assay; type: functional, cell-based
Method in brief: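 SK-N-BE(2)-C neuroblastoma cells seeded at 1.5 × 10^5 per well, treated 24 h, then stained 1 h with 50 nM LysoTracker Red DND-99 in medium under standard culture conditions. Washed in ice-cold phenol-red-free RPMI, trypsinized 3 min at 37 °C, pelleted, resuspended in ice-cold phenol-red-free RPMI before measurement.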

[13] = target: T6, Polyamine deacetylase HDAC10 (Danio rerio); assay: Inhibition of zebra fish HDAC10 using Ac-spermidine-AMC as substrate incubated for 25 mins at 10 uM and measured by fluorescence assay relative to control; method in brief: as §1
[14] = target: T7, Histone deacetylase 8 (Homo sapiens); assay: Inhibition of recombinant human HDAC8 using H2N-Arg- His-Lys(Ac)-Lys(Ac)-AMC as substrate incubated for 90 mins at 10 uM and measured after 20 mins by fluorescence assay relative to control; method in brief: as §2

Row | SMILES | inhibition (Histone deacetylase 1 [1]) [%] | inhibition (Histone deacetylase 1 [3]) [%] | Activity (HEK293) [%] | IC50 [5] [nM] | IC50 [6] [nM] | IC50 (Histone deacetylase 8) [nM] | other results
1 | O=C(/C=C/C1CCN(Cc2cccc(Cl)c2)CC1)NO | 67 | 24 | 88.6 | 60 | – | – | inhibition [2]: 40%; inhibition [4]: 83%
2 | O=C(/C=C/C1CCN(Cc2csc3ccccc23)CC1)NO | 66 | 29 | 88.2 | 62 | 1400 | 1300 | –
3 | Cn1cc(CN2CCC(/C=C/C(=O)NO)CC2)c2ccccc21 | 67 | 12 | 68.2 | 58 | 2420 | 920 | Activity (MV4-11 [7]): Active; fold change (FC) [8]: 36
4 | CN1CCc2c(c3ccccc3n2Cc2ccc(C(=O)NO)cc2)C1 [TUBASTATIN A] | – | – | – | 220 | – | – | –
5 | O=C(/C=C/C1CCN(Cc2cccc3ccccc23)CC1)NO | – | – | 51.6 | 20 | 3700 | – | Activity (MV4-11 [7]): Active; IC50 (Histone deacetylase 1 [9]): 3000 nM; fold change (FC) [8]: 36
6 | CN1CCN(Cc2ccc(C(=O)NO)cc2)CC1 | 54 | 6 | 86.4 | 43 | 280 | – | –
7 | O=C(NO)c1ccc(CN2CCCCC2)cc1 | – | – | 92.6 | – | – | – | inhibition [10]: 4%; inhibition [11]: 5%
8 | O=C(/C=C/C1CCN(Cc2ccccc2)CC1)NO | 62 | 12 | 100.9 | 530 | – | – | inhibition [2]: 34%; inhibition [4]: 89%
9 | O=C(/C=C/C1CCN(Cc2ccc(Cl)cc2)CC1)NO | – | – | 84.6 | 33 | 430 | 950 | IC50 (Histone deacetylase 1 [9]): 9000 nM
10 | O=C(/C=C/C1CCN(CCc2c[nH]c3ccccc23)CC1)NO | 54 | 7 | 77.3 | 29 | 4800 | – | Activity (MV4-11 [12]): Active; Activity (SK-N-BE(2)-C): Active
11 | O=C(NO)c1ccc(CNCc2ccccc2)cc1 | 49 | 19 | 77.1 | 37 | 210 | 3500 | –
12 | O=C(/C=C/C1CCN(CCc2ccccc2)CC1)NO | – | – | 54.4 | 11 | 4400 | – | IC50 (Histone deacetylase 1 [9]): 16000 nM
13 | O=C(NO)c1ccc(CNCc2cccs2)cc1 | 68 | 15 | 71.6 | 106 | 158 | 3200 | –
14 | O=C(NO)c1ccc(CNCc2ccsc2)cc1 | 50 | 16 | 81.5 | 24 | 177 | 1900 | –
15 | Cc1ccc(CN2CCC(/C=C/C(=O)NO)CC2)cc1 | – | – | 104.9 | – | – | – | inhibition [13]: 23%
16 | O=C(/C=C/C1CCN(Cc2ccc(-c3ccccc3)cc2)CC1)NO | 56 | 22 | 55 | – | – | – | inhibition [13]: 46%; inhibition [11]: 54%; inhibition [14]: 91%; inhibition [2]: 29%; inhibition [4]: 72%
